This is an account of results in ChEMBL document CHEMBL1155209, “Synthesis and in vitro study of 14-aryl-14H-dibenzo[a.j]xanthenes as cytotoxic agents” (Bioorg Med Chem Lett, 2009).

What all share (assay type): functional, cell-based
The subject of one test is PC-3. The test can be described thus: Cytotoxicity against human PC3 cells […] by SRB assay. Particulars: PC-3, 48 h, in the assay text read “48 hrs” for “72 hrs”. The essentials:
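Human cancer lines from NCI grown in RPMI-1640 (2 mM glutamine, pH 7.4, 10% fetal calf serum, streptomycin/penicillin) at 37 °C, 5% CO2. Cells trypsinized at subconfluence, >98% viable by trypan blue, seeded and grown 24 h, then given test material for 48 h. TCA fixation at 4 °C 1 h, SRB staining, dye dissolved in Tris-HCl pH 10.4, OD 540 nm. Growth inhibition relative to untreated control after blank subtraction.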

Another test has as its system SK-N-SH. The test is described as follows: Cytotoxicity against human SK-N-SH cells […] by SRB assay. Background: Sulforhodamine B stains cellular protein and so reports cell mass.
A short description of test [1]: Cytotoxicity against human 502713 cells […] by SRB assay.
Another test relates to COLO 205. The test can be described thus: Cytotoxicity against human COLO205 cells […] by SRB assay.
The next test concerns SW-620. The test can be described thus: Cytotoxicity against human SW620 cells […] by SRB assay.
For another test, the system named is A549. The test is described as follows: Cytotoxicity against human A549 cells […] by SRB assay.

As for `COc1cc(C2c3c(ccc4ccccc34)Oc3ccc4ccccc4c32)ccc1O`, the IC50 (commonly the midpoint of a concentration-inhibition curve) in the test with PC-3 was 61.1 µM; with SK-N-SH, 44.3 µM; in test [1], 45.4 µM; in the test with COLO 205, 41.9 µM; in the test on SW-620, 54.4 µM; in the test with A549 it was 74.3 µM.
For `O=[N+]([O-])c1ccccc1C1c2c(ccc3ccccc23)Oc2ccc3ccccc3c21`, the IC50 in the test on PC-3 turned out to be 82 µM; with SK-N-SH, 55 µM; in test [1], 50 µM; in the test with SW-620 it was 63.2 µM.
As for `OCC(O)COc1ccc(C2c3c(ccc4ccccc34)Oc3ccc4ccccc4c32)cc1` (stereo unspecified), the IC50 in the test on PC-3 was determined as 63.9 µM; in the test with SK-N-SH, 44 µM; in test [1], 41.3 µM; with COLO 205, 37.9 µM; in the test with SW-620 it was 49.1 µM; in the test on A549 it was 128 µM.
